Usually inhibition stands for the percentage by which the read-out fell short of the control. Broadly, the IC50 is the point on the concentration scale where inhibition reaches its midpoint. A high value points to lower potency.

Consider five compounds from ChEMBL document CHEMBL4325907, “Diaryl hydroxylamines as pan or dual inhibitors of indoleamine 2,3-dioxygenase-1, indoleamine 2,3-dioxygenase-2 and tryptophan dioxygenase” (Eur J Med Chem, 2019).

Data set [1] has as its target T1, Indoleamine 2,3-dioxygenase 1 (Homo sapiens, UniProt P14902). As to the kind of experiment: Inhibition of IDO1 (unknown origin) at 100 uM using L-tryptophan as substrate by spectrophotometric method relative to control.
Target sequence in this assay (P14902 whole entry, looked up): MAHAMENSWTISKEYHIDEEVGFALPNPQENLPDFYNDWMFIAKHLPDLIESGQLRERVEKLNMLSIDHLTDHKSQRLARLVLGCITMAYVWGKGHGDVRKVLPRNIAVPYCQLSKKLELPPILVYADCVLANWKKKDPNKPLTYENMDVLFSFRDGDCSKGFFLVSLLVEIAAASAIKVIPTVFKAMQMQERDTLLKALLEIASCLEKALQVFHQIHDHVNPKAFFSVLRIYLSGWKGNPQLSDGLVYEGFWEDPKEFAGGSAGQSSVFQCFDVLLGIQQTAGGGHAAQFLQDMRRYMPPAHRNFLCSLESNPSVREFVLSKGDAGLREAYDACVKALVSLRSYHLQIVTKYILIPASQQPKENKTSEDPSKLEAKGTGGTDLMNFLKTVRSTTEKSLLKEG
Data set [2] addresses T2, Indoleamine 2,3-dioxygenase 2 (Mus musculus, UniProt Q8R0V5).
T2 sequence (Q8R0V5 whole entry): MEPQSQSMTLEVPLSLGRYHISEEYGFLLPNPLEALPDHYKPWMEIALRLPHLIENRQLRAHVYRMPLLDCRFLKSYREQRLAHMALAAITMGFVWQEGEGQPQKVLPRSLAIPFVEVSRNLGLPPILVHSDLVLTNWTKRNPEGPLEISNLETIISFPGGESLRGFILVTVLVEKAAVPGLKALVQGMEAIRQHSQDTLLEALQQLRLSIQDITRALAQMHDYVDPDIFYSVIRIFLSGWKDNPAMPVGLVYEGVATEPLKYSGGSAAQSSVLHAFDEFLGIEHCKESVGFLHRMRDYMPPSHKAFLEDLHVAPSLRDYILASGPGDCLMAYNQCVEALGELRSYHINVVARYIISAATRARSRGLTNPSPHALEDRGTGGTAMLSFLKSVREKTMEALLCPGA
The experiment in a line: Inhibition of mouse IDO2 expressed in human T-REx cells using L-tryptophan as substrate after 20 hrs. The data set is classed as cell-based. The essentials:
(§1)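 HeLa cells (endogenous human IDO1) were induced with 100 ng/mL IFNγ for 24 h at 100 μM Trp. T-REx cells carried tet-regulated human TDO (2 ng/mL doxycycline, 24 h, 100 μM Trp) or mouse IDO2 (doxycycline plus 8 mM 5-aminolevulinic acid, 20 μM hemin, 4 mM Trp, 48 h). After induction, compound serial dilutions were added in medium with final Trp 100 μM (IDO1/TDO) or 2 mM (IDO2) for 20 h at 37 °C. Read-out was TCA fixation, 65 °C hydrolysis, then p-dimethylaminobenzaldehyde colour.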

Data set [3] deals with T3, Tryptophan 2,3-dioxygenase (Homo sapiens, UniProt P48775). As to the kind of experiment: Inhibition of TDO (unknown origin) at 100 uM using L-tryptophan as substrate by spectrophotometric method relative to control.
Target sequence in this assay (P48775 whole entry, looked up): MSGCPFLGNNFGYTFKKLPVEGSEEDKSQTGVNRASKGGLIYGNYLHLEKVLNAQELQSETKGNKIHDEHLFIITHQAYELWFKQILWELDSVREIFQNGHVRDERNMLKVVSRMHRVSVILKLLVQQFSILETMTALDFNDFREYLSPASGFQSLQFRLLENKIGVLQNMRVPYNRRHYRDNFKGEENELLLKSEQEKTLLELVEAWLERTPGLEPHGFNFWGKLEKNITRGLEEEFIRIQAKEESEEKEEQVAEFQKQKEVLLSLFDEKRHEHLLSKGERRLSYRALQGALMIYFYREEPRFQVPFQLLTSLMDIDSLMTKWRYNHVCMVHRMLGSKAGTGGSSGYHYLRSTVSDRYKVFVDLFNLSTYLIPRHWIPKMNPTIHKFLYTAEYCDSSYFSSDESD
The target in data set [4] is T1, Indoleamine 2,3-dioxygenase 1. As to the kind of experiment: Inhibition of IDO1 (unknown origin) using L-tryptophan as substrate by spectrophotometric method.
Target sequence in this assay (P14902 whole entry): as the sequence (P14902 whole entry, looked up) above
Data set [5] is filed under the species Homo sapiens. As to the kind of experiment: Selectivity ratio of IC50 for inhibition of human TDO expressed in human T-REx cells to IC50 for inhibition of IDO1 in human HeLa cells. The class given is cell-based. The gist of the method:
as §1

Data set [6] deals with T4, Indoleamine 2,3-dioxygenase 2 (Homo sapiens) (UniProt Q6ZQW0).
T4 sequence (whole entry): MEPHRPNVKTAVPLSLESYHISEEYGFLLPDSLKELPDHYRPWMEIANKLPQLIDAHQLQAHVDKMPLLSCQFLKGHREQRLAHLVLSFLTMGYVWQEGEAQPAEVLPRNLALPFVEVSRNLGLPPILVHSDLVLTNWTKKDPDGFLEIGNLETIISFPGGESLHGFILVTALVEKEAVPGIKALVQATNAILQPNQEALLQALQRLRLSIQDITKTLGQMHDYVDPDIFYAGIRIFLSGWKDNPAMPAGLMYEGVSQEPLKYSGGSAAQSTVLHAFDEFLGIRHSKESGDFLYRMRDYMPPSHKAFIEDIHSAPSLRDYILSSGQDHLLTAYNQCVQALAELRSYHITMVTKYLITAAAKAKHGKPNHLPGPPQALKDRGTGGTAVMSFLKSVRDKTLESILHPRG
The experiment in a line: Inhibition of IDO2 (unknown origin) at 100 uM using L-tryptophan as substrate by spectrophotometric method relative to control.

Data set [7] addresses T1, Indoleamine 2,3-dioxygenase 1. As to the kind of experiment: Inhibition of IDO1 in human HeLa cells using L-tryptophan as substrate after 20 hrs. The data set is classed as cell-based. The gist of the method: as §1
Target sequence in this assay (P14902 whole entry): as the sequence (P14902 whole entry, looked up) above
Data set [8] deals with T3, Tryptophan 2,3-dioxygenase. As to the kind of experiment: Inhibition of human TDO expressed in human T-REx cells using L-tryptophan as substrate after 20 hrs. The data set is classed as cell-based. The essentials:
as §1
Target sequence in this assay (P48775 whole entry): as the sequence (P48775 whole entry, looked up) above

The nature of data set [9]: Cytotoxicity against human HeLa cells assessed as cell viability up to 100 uM relative to control. The data set is classed as cell-based. The note with it: read-out: Activity.
Data set [10] can be described thus: Selectivity ratio of IC50 for inhibition of mouse IDO2 expressed in human T-REx cells to IC50 for inhibition of IDO1 in human HeLa cells. The class given is cell-based. The gist of the method:
as §1

Data set [11] concerns the target T5, Indoleamine 2,3-dioxygenase 2 (Homo sapiens, UniProt Q6ZQW0).
T5 sequence (Q6ZQW0 whole entry): T4 sequence (whole entry)
As to the kind of experiment: Inhibition of IDO2 (unknown origin) using L-tryptophan as substrate by spectrophotometric method.

For data set [12], the species on record is Homo sapiens. The experiment in a line: Selectivity ratio of IC50 for inhibition of IDO2 (unknown origin) to IC50 for inhibition of IDO1 (unknown origin).
The species named for data set [13] is Homo sapiens. The experiment in a line: Selectivity ratio of IC50 for inhibition of TDO (unknown origin) to IC50 for inhibition of IDO1 (unknown origin).
Data set [14] deals with T1, Indoleamine 2,3-dioxygenase 1. The experiment in a line: Inhibition of IDO1 in human HeLa cells at IC50 using L-tryptophan as substrate after 24 hrs in presence of 100% human serum by LC-MS/MS analysis. The data set is classed as cell-based.
Target sequence in this assay (P14902 whole entry, looked up): as the sequence (P14902 whole entry, looked up) above
The target of data set [15] is T3, Tryptophan 2,3-dioxygenase. The experiment in a line: Inhibition of TDO (unknown origin) using L-tryptophan as substrate by spectrophotometric method.
Target sequence in this assay (P48775 whole entry): as the sequence (P48775 whole entry, looked up) above

Activity calls are given as the source filed them. The calls are words filed in the database; no cut-off is given here. Bounds are passed on as bounds.

On to `NOC(c1ccccc1)c1ccccc1Cl` (stereo not given), for which the inhibition is more than 95% in data set [1], 89.8% in data set [3] and more than 95% in [6]. In addition, the IC50 in [2] came out at 10.7 µM; in data set [4], 18 µM; in [7], 2.48 µM; in data set [8], 21.8 µM; in data set [11], 25 µM. The Ratio IC50 (in the data set listed under Homo sapiens [5]; in data set [10]) was 5 to 10 throughout. Moreover, in data set [9], the viability was not below 80%.

For the compound `NOC(CCCC(=O)Nc1ccccc1)c1cccc(Cl)c1` (stereo not given), the inhibition was more than 95% in data set [1], 75.5% in data set [3] and 84.3% in data set [6]. In addition, the IC50 in data set [2] was found to be 36.1 µM; in data set [4], 3 µM; in data set [7] it was 1.43 µM; in data set [8], 123 µM. The Ratio IC50 in the data set listed under Homo sapiens [12] and in the data set filed under Homo sapiens [13] was more than 20 each time. Also, the viability in [9] was not below 80%.

In the case of `NOC(c1ccccc1)c1ccc(Cl)cc1Cl` (stereo not given), the results for the inhibition in data set [1], in data set [3] and in [6] were more than 95%, more than 95% and 73%, respectively. Moreover, the half-inhibitory concentration (IC50) in data set [2] turned out to be 7.68 µM; in [4] it was 4 µM; in [7] it was 1.99 µM; in data set [8], 4.82 µM; in data set [15], 6 µM. In addition, the viability in data set [9] was not below 80%. The inhibition entry in [14] was “inactive”.

Regarding `NOC(c1ccccc1)c1ccc(Cl)c(Cl)c1` (stereo not given), the inhibition in [1], in [3] and in data set [6] was more than 95% in each case. Further, the IC50 in data set [2] was found to be 19.5 µM; in data set [4] it was 2 µM; in data set [7] it was 1.91 µM; in data set [8] it was 8.11 µM; in [11], 32 µM; in [15], 4 µM. Besides, the viability in data set [9] is not below 80%.

Consider `NOC(c1ccccc1)c1cc(Cl)cc(Cl)c1` (stereo not given), for which the inhibition in [1] is more than 95%; in [3], 83.4%; in [6] it was 69.8%. In addition, the IC50 in data set [2] stood at 8.66 µM; in data set [4], 2 µM; in [7], 0.87 µM; in data set [8], 5.7 µM. Further, the viability in data set [9] is not below 80%. The inhibition result in data set [14] was “Active”.
